Among the data in ChEMBL document CHEMBL3046095, “Synthesis and antiviral activities of amide derivatives containing the alpha-aminophosphonate moiety” (J Agric Food Chem, 2008) are Activity and EC50 values, retold here.

Test [1] concerns Tobacco mosaic virus. The experiment in a line: Antiviral activity against Tobacco mosaic virus (TMV) pre-treated with 500 ug/mL compound for 30 min followed by inoculation on left side of Nicotiana tabacum leaves assessed as virus inactivation effect measured 3 to 4 days post viral infection. The class given is functional. A digest of the protocol: (§1)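 Inactivation assay on N. tabacum leaves, with a solvent–virus mixture inoculated as control. Local lesion numbers were recorded 3–4 d after inoculation, three repetitions per compound. Inhibition % was derived from mean lesion counts relative to control.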

For test [2], the system named is Tobacco mosaic virus. The experiment in a line: Antiviral activity against Tobacco mosaic virus (TMV) inoculated on 500 ug/mL compound smeared Nicotiana tabacum leaves assessed as protective effect against viral infection measured 3 to 4 days post viral infection. The class given is functional. Summed up: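 Half-leaf assay on same-age growing Nicotiana tabacum leaves: compound solution smeared on left half, solvent on right half as control. After 12 h, leaves scattered with silicon carbide were brush-inoculated with TMV at 6 × 10^-3 mg/mL. Local lesions were counted 3–4 d post-inoculation, three repetitions. Inhibition % = (control mean lesions − treated mean lesions)/control mean lesions × 100.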

Test [3] deals with Tobacco mosaic virus. The test is described as follows: Antiviral activity against Tobacco mosaic virus (TMV) inoculated on whole Nicotiana tabacum leaves followed by smearing with 500 ug/mL compound solution on left side of leaves assessed as viral infection curative effect measured 3 to 4 days post viral infection. The class given is functional. Summed up:
(§2)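 Whole same-age growing N. tabacum leaves were dip-inoculated with TMV at 6 × 10^-3 mg/mL, then washed with water and dried. Compound solution was smeared on left half, solvent on right half as control. Local lesions were counted 3–4 d after inoculation, three repetitions per compound. Inhibition % = (control mean lesions − treated mean lesions)/control mean lesions × 100.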

In test [4] the test system is Tobacco mosaic virus. The experiment in a line: Antiviral activity against Tobacco mosaic virus (TMV) pre-treated with 62.5 ug/mL compound for 30 min followed by inoculation on left side of Nicotiana tabacum leaves assessed as virus inactivation effect measured 3 to 4 days post viral infection. The class given is functional. A digest of the protocol: as §1
Test [5] relates to Tobacco mosaic virus. The experiment in a line: Antiviral activity against Tobacco mosaic virus (TMV) inoculated on whole Nicotiana tabacum leaves followed by smearing with 125 ug/mL compound solution on left side of leaves assessed as viral infection curative effect measured 3 to 4 days post viral infection. The class given is functional. Summed up: as §2
The test system of test [6] is Tobacco mosaic virus. The experiment in a line: Antiviral activity against Tobacco mosaic virus (TMV) inoculated on whole Nicotiana tabacum leaves followed by smearing with 250 ug/mL compound solution on left side of leaves assessed as viral infection curative effect measured 3 to 4 days post viral infection. The class given is functional. A digest of the protocol: as §2

In test [7] the test system is Tobacco mosaic virus. The experiment in a line: Antiviral activity against Tobacco mosaic virus (TMV) pre-treated with 125 ug/mL compound for 30 min followed by inoculation on left side of Nicotiana tabacum leaves assessed as virus inactivation effect measured 3 to 4 days post viral infection. The class given is functional. A digest of the protocol:
as §1

Test [8] deals with Tobacco mosaic virus. The experiment in a line: Antiviral activity against Tobacco mosaic virus (TMV) pre-treated with 250 ug/mL compound for 30 min followed by inoculation on left side of Nicotiana tabacum leaves assessed as virus inactivation effect measured 3 to 4 days post viral infection. The class given is functional. A digest of the protocol: as §1
In test [9] the test system is Tobacco mosaic virus. The test is described as follows: Antiviral activity against Tobacco mosaic virus (TMV) inoculated on whole Nicotiana tabacum leaves followed by smearing with compound solution on left side of leaves assessed as viral infection curative effect measured 3 to 4 days post viral infection. The class given is functional, organism-based. Summed up: as §2

The test system of test [10] is Tobacco mosaic virus. The experiment in a line: Antiviral activity against Tobacco mosaic virus (TMV) pre-treated with compound for 30 min followed by inoculation on left side of Nicotiana tabacum leaves assessed as virus inactivation effect measured 3 to 4 days post viral infection. The class given is functional, organism-based. Summed up: as §1

Values after ≈ are worked out from the molar mass of the structure shown.

As for `CCOP(=O)(OCC)C(NC(=O)c1cccc(F)c1)c1ccccc1F` (configuration not stated), the Activity is recorded as 70.7% in the test on Tobacco mosaic virus [1], 41% in the test on Tobacco mosaic virus [2] and 6.2% in the test on Tobacco mosaic virus [3].

On to `CCOP(=O)(OCC)C(NC(=O)c1ccccc1C(F)(F)F)c1ccccc1F` (configuration not stated), for which the Activity with Tobacco mosaic virus [1] amounted to 62.2%; with Tobacco mosaic virus [2], 39.2%; in the test with Tobacco mosaic virus [3], 2.1%.

As for `CCOP(=O)(OCC)C(NC(=O)c1ccccc1Cl)c1ccccc1F` (configuration not stated), the Activity is on record as 39% in the test with Tobacco mosaic virus [1], 40.9% in the test on Tobacco mosaic virus [2] and 19.7% with Tobacco mosaic virus [3].

In the case of `CCOP(=O)(OCC)C(NC(=O)/C=C/c1ccccc1)c1ccccc1F` (configuration not stated), the Activity worked out at 51.5% in the test on Tobacco mosaic virus [1], 39% in the test with Tobacco mosaic virus [2] and 22.4% in the test on Tobacco mosaic virus [3].

With `CCOP(=O)(OCC)C(NC(=O)c1cc(OC)c(OC)c(OC)c1)c1ccccc1F` (configuration not stated), the Activity in the test with Tobacco mosaic virus [1] was found to be 33.7%; with Tobacco mosaic virus [2] it was 41.2%; in the test with Tobacco mosaic virus [3] it was 17.1%.

Take `CCOP(=O)(OCC)C(NC(=O)c1ccccc1F)c1ccccc1F` (configuration not stated): the Activity in the test on Tobacco mosaic virus [1] worked out at 80%; with Tobacco mosaic virus [2], 50%; with Tobacco mosaic virus [3], 20.8%.

As to `CCOP(=O)(OCC)C(NC(=O)/C=C/c1ccccc1)c1ccccc1` (configuration not stated) [(E)-DIETHYL CINNAMAMIDO(PHENYL)METHYLPHOSPHONATE], the Activity in the test with Tobacco mosaic virus [4] is 49.1%; in the test with Tobacco mosaic virus [5], 32.3%; with Tobacco mosaic virus [6], 39.9%; with Tobacco mosaic virus [7], 61.2%; in the test with Tobacco mosaic virus [8], 79.9%; in the test with Tobacco mosaic virus [1], 88.2%. Moreover, the Activity was determined as 58.7% in the test with Tobacco mosaic virus [2] and 50% with Tobacco mosaic virus [3]. Also, the EC50 in the test with Tobacco mosaic virus [9] came out at 439 µg/mL (≈ 1180 µM); in the test with Tobacco mosaic virus [10], 65.2 µg/mL (≈ 175 µM).

As for `CCOP(=O)(OCC)C(NC(=O)c1ccccc1)c1ccccc1F` (configuration not stated) [DIETHYL BENZAMIDO(2-FLUOROPHENYL)METHYLPHOSPHONATE], the Activity with Tobacco mosaic virus [1] came to 70%; in the test with Tobacco mosaic virus [2], 43.1%; in the test on Tobacco mosaic virus [3], 32.2%.

As to `CCOP(=O)(OCC)C(NC(=O)c1ccccc1)c1ccccc1` (configuration not stated) [DIETHYL BENZAMIDO(PHENYL)METHYLPHOSPHONATE], the results for the Activity in the test on Tobacco mosaic virus [1], in the test on Tobacco mosaic virus [2] and in the test on Tobacco mosaic virus [3] were 42.4%, 39.1% and 8.7%, respectively.

Regarding `CCOP(=O)(OCC)C(NC(=O)c1ccccc1C(F)(F)F)c1ccccc1` (configuration not stated) [DIETHYL PHENYL(2-(TRIFLUOROMETHYL)BENZAMIDO)METHYLPHOSPHONATE], the Activity in the test on Tobacco mosaic virus [1] is given as 45.3%; in the test on Tobacco mosaic virus [2] it was 41.1%; in the test with Tobacco mosaic virus [3], 2.4%.

On to `CCOP(=O)(OCC)C(NC(=O)c1cc(OC)c(OC)c(OC)c1)c1ccccc1` (configuration not stated) [DIETHYL PHENYL(3,4,5-TRIMETHOXYBENZAMIDO)METHYLPHOSPHONATE], for which the figures for the Activity in the test with Tobacco mosaic virus [1], in the test with Tobacco mosaic virus [2] and with Tobacco mosaic virus [3] were 45.6%, 42% and 35.6%, respectively.

With `CCOP(=O)(OCC)C(NC(=O)c1ccccc1Cl)c1ccccc1` (configuration not stated) [DIETHYL(2-CHLOROBENZAMIDO)(PHENYL)METHYLPHOSPHONATE], the Activity stood at 59% in the test with Tobacco mosaic virus [4]; 60.9% in the test with Tobacco mosaic virus [7]; 82.2% in the test with Tobacco mosaic virus [8]; 90.6% with Tobacco mosaic virus [1]; 58% in the test with Tobacco mosaic virus [2]; 19% in the test on Tobacco mosaic virus [3]. Further, the concentration for a half-maximal effect (EC50) with Tobacco mosaic virus [10] was 60 µg/mL (≈ 157 µM).

Consider `CCOP(=O)(OCC)C(NC(=O)c1ccccc1F)c1ccccc1` (configuration not stated) [DIETHYL(2-FLUOROBENZAMIDO)(PHENYL)METHYLPHOSPHONATE], for which the Activity in the test on Tobacco mosaic virus [4] is listed as 36.7%; with Tobacco mosaic virus [5], 34%; with Tobacco mosaic virus [6] it was 49%; with Tobacco mosaic virus [7], 47.2%; in the test on Tobacco mosaic virus [8] it was 70.9%; with Tobacco mosaic virus [1] it was 78%. The Activity in the test on Tobacco mosaic virus [2] is reported as 42%; with Tobacco mosaic virus [3], 53.6%. Further, the results for the EC50 in the test on Tobacco mosaic virus [9] and in the test on Tobacco mosaic virus [10] were 256 µg/mL (≈ 700 µM) and 119 µg/mL (≈ 326 µM), respectively.

`CCOP(=O)(OCC)C(NC(=O)c1cccc(F)c1)c1ccccc1` (configuration not stated) [DIETHYL(3-FLUOROBENZAMIDO)(PHENYL)METHYLPHOSPHONATE]: the Activity in the test with Tobacco mosaic virus [1] came to 82.1%; with Tobacco mosaic virus [2], 56%; in the test on Tobacco mosaic virus [3] it was 24.6%.

Consider `CCOP(=O)(OCC)C(NC(=O)c1ccc(F)cc1)c1ccccc1` (configuration not stated) [DIETHYL(4-FLUOROBENZAMIDO)(PHENYL)METHYLPHOSPHONATE], for which the Activity turned out to be 70% in the test on Tobacco mosaic virus [4]; 76.1% with Tobacco mosaic virus [7]; 100% in the test with Tobacco mosaic virus [8]; 99.1% in the test on Tobacco mosaic virus [1]; 65.7% with Tobacco mosaic virus [2]; 19.2% in the test with Tobacco mosaic virus [3]. For the same compound, the EC50 in the test with Tobacco mosaic virus [10] is 54.8 µg/mL (≈ 150 µM).

Turning to `CCCOP(=O)(OCCC)C(NC(=O)c1ccccc1)c1ccccc1` (configuration not stated) [DIPROPYL BENZAMIDO(PHENYL)METHYLPHOSPHONATE], the Activity with Tobacco mosaic virus [4] was determined as 10%; in the test with Tobacco mosaic virus [5], 14%; in the test on Tobacco mosaic virus [6], 23.9%; in the test on Tobacco mosaic virus [7], 23%; in the test with Tobacco mosaic virus [8], 51%; in the test on Tobacco mosaic virus [1] it was 78.9%. For the same compound, the values for the Activity with Tobacco mosaic virus [2] and in the test with Tobacco mosaic virus [3] were 49.9% and 42%, respectively. The figures for the EC50 in the test with Tobacco mosaic virus [9] and in the test with Tobacco mosaic virus [10] were 560 µg/mL (≈ 1490 µM) and 279 µg/mL (≈ 743 µM), respectively.

`CCCOP(=O)(OCCC)C(NC(=O)c1ccccc1C(F)(F)F)c1ccccc1` (configuration not stated) [DIPROPYL PHENYL(2-(TRIFLUOROMETHYL)BENZAMIDO)METHYLPHOSPHONATE]: the Activity with Tobacco mosaic virus [4] stood at 31.2%; in the test on Tobacco mosaic virus [5], 31.6%; with Tobacco mosaic virus [6], 38%; in the test with Tobacco mosaic virus [7], 39.2%; in the test with Tobacco mosaic virus [8], 60%; in the test on Tobacco mosaic virus [1], 80%. In addition, the figures for the Activity in the test with Tobacco mosaic virus [2] and in the test with Tobacco mosaic virus [3] were 44% and 53.7%, respectively. For the same compound, the results for the EC50 with Tobacco mosaic virus [9] and with Tobacco mosaic virus [10] were 422 µg/mL (≈ 952 µM) and 199 µg/mL (≈ 449 µM), respectively.

On to `CCCOP(=O)(OCCC)C(NC(=O)c1cc(OC)c(OC)c(OC)c1)c1ccccc1` (configuration not stated) [DIPROPYL PHENYL(3,4,5-TRIMETHOXYBENZAMIDO)METHYLPHOSPHONATE], for which the Activity in the test on Tobacco mosaic virus [4] is on record as 28.8%; with Tobacco mosaic virus [5] it was 40.9%; in the test with Tobacco mosaic virus [6], 50.6%; with Tobacco mosaic virus [7] it was 30.3%; in the test with Tobacco mosaic virus [8], 61%; with Tobacco mosaic virus [1], 83.4%. Moreover, the Activity with Tobacco mosaic virus [2] amounted to 58.8%; with Tobacco mosaic virus [3] it was 55%. The EC50 came to 250 µg/mL (≈ 537 µM) in the test on Tobacco mosaic virus [9] and 210 µg/mL (≈ 451 µM) with Tobacco mosaic virus [10].

As for `CCCOP(=O)(OCCC)C(NC(=O)c1cccc(F)c1)c1ccccc1` (configuration not stated) [DIPROPYL(3-FLUOROBENZAMIDO)(PHENYL)METHYLPHOSPHONATE], the Activity in the test with Tobacco mosaic virus [4] was found to be 40.1%; in the test with Tobacco mosaic virus [5] it was 12.9%; with Tobacco mosaic virus [6], 21%; in the test on Tobacco mosaic virus [7], 46%; with Tobacco mosaic virus [8], 65%; in the test with Tobacco mosaic virus [1], 86.6%. In addition, the results for the Activity in the test on Tobacco mosaic virus [2] and with Tobacco mosaic virus [3] were 50.9% and 43%, respectively. For the same compound, the EC50 was found to be 546 µg/mL (≈ 1390 µM) in the test on Tobacco mosaic virus [9] and 150 µg/mL (≈ 381 µM) in the test on Tobacco mosaic virus [10].

In the case of `CNCC(=O)N[C@@H](CO)C(=O)N[C@H]1[C@H](O)[C@@H](O)[C@H](n2ccc(N)nc2=O)O[C@@H]1C(N)=O` [NINGNANMYCIN], the Activity in the test on Tobacco mosaic virus [4] worked out at 69%; in the test on Tobacco mosaic virus [5] it was 40.9%; in the test on Tobacco mosaic virus [6], 51%; with Tobacco mosaic virus [7] it was 78.4%; with Tobacco mosaic virus [8], 100%; with Tobacco mosaic virus [1], 100%. The results for the Activity in the test with Tobacco mosaic virus [2] and with Tobacco mosaic virus [3] were 60.2% and 55.4%, respectively. In addition, the EC50 with Tobacco mosaic virus [9] stood at 246 µg/mL (≈ 555 µM); in the test on Tobacco mosaic virus [10] it was 55.6 µg/mL (≈ 125 µM).
